According to ChEMBL document CHEMBL4118107, “Synthesis and Biological Evaluation of ( E)-4-Hydroxy-3-methylbut-2-enyl Phosphate (HMBP) Aryloxy Triester Phosphoramidate Prodrugs as Activators of Vγ9/Vδ2 T-Cell Immune Responses” (J Med Chem, 2018):
Calls of active or inactive are those of the source. The rule behind the calls is not given here.

Experiments:
[1] = biological target: T1, Butyrophilin subfamily 3 member A1 (Homo sapiens, UniProt O00481); assay: Binding affinity to butyrophilin 3A1 in human Vgamma9/Vdelta2 T-cells assessed as activation of Vgamma9/Vdelta2 T-cells by upregulation of CD69 and CD25 after 18 hrs
Procedure, shortened: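 Healthy-donor PBMC incubated 18 h with medium or titrated compound (up to 100 μM). TCR Vγ9+/Vδ2+ cells were gated and scored by flow cytometry for surface CD69 and CD25 upregulation versus medium control.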

[2] = biological target: T1, Butyrophilin subfamily 3 member A1; assay: Binding affinity to butyrophilin 3A1 in human Vgamma9/Vdelta2 T-cells assessed as activation of Vgamma9/Vdelta2 T-cell-mediated lysis of human T24 cells preincubated for 4 hrs followed by compound washout measured after 18 hrs
Procedure, shortened: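 T24 urinary bladder carcinoma cells (target) pulsed 4 h with 10 nM prodrug, medium, or 10 μM zoledronate. They were then cocultured 18 h with in vitro expanded Vγ9/Vδ2 T cells (effector) across target/effector ratios. Specific killing was scored by amine-reactive dead cell marker staining. Summary is at 1:10 target/effector, mean ± SD, n = 2, with one-way ANOVA.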
Target sequence in this assay (O00481 30-513 limits assumed): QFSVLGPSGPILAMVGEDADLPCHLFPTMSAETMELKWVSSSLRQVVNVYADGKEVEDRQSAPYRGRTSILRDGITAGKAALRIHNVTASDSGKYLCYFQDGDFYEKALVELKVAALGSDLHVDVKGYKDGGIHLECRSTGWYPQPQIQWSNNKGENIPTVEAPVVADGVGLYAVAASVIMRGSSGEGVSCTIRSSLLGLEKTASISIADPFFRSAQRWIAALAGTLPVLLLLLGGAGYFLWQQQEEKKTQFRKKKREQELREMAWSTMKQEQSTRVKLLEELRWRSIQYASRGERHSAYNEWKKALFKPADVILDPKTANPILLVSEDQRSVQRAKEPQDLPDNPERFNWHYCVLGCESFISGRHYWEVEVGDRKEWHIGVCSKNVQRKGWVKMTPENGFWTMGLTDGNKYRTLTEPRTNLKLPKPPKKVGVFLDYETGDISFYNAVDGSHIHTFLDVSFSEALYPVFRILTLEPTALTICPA

[3] = biological target: T1, Butyrophilin subfamily 3 member A1; assay: Binding affinity to butyrophilin 3A1 in human Vgamma9/Vdelta2 T-cells assessed as activation of Vgamma9/Vdelta2 T-cells by measuring levels of CD69 and CD25 at 10 uM after 18 hrs relative to control
Procedure, shortened: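 Human PBMC from healthy donors incubated 18 h with medium or compound (titrations up to 100 μM). Vγ9/Vδ2 T cells gated by TCR Vγ9 and Vδ2 expression. Surface CD69 and CD25 upregulation measured by flow staining and compared with medium control. n = 4–5 donors.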
Target sequence in this assay (O00481 30-513 limits assumed): as above

[4] = species on record: Homo sapiens; assay: Upregulation of CD69/CD25 levels in human CD8-positive T cells expressing alpha-beta TCR; type: functional, cell-based
Procedure, shortened: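 Healthy-donor human PBMC incubated 18 h with medium or compound (range up to 100 μM). CD3+ CD8+ αβ T cells were gated and analysed by flow cytometry for cell-surface CD69 and CD25 upregulation.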

[5] = biological target: T1, Butyrophilin subfamily 3 member A1; assay: Binding affinity to butyrophilin 3A1 in human Vgamma9/Vdelta2 T-cells assessed as activation of Vgamma9/Vdelta2 T-cells by measuring levels of CD69 and CD25 at 0.1 uM after 18 hrs relative to control
Procedure, shortened: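 Healthy-donor PBMC incubated 18 h with medium or titrated compound (up to 100 μM). TCR Vγ9+/Vδ2+ cells were gated and scored by flow cytometry for surface CD69 and CD25 upregulation versus medium control. EC50 was taken from titration curves, n = 4–5 donors.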
Target sequence in this assay (O00481 30-513 limits assumed): as above

[6] = biological target: T1, Butyrophilin subfamily 3 member A1; assay: Ratio of ED50 for binding affinity to butyrophilin 3A1 in human Vgamma9/Vdelta2 T-cells for Vgamma9/Vdelta2 T-cell-mediated lysis of human T24 cells to EC50 for binding affinity to butyrophilin 3A1 for activation of Vgamma9/Vdelta2 T-cells
Target sequence in this assay (O00481 30-513 limits assumed): as above

[7] = biological target: T1, Butyrophilin subfamily 3 member A1; assay: Potency index, ratio of zoledronate EC50 to test compound EC50 for binding affinity to butyrophilin 3A1 in human Vgamma9/Vdelta2 T-cells assessed as activation of Vgamma9/Vdelta2 T-cells by upregulation of CD69 and CD25
Target sequence in this assay (O00481 30-513 limits assumed): as above

| SMILES | EC50 [1] [nM] | ED50 [2] [nM] | Activity [3] [%] | Activity [4] | Activity [5] [%] | Ratio [6] | Activity [1] | Ratio EC50 [7] |
| --- | --- | --- | --- | --- | --- | --- | --- | --- |
| O=P(O)(O)C(O)(Cn1ccnc1)P(=O)(O)O [ZOLEDRONIC ACID] | 487 | > 100000 | 39.2 | inactive | – | – | – | – |
| C/C(=C\COP(=O)(N[C@@H](C)C(=O)OC(C)(C)C)Oc1ccccc1)CO[Si](C)(C)C(C)(C)C (some centres not stated) | 8.92 | > 100000 | – | inactive | 29.9 | – | – | – |
| COC(=O)[C@H](C)NP(=O)(OC/C=C(\C)CO[Si](C)(C)C(C)(C)C)Oc1ccccc1 (some centres not stated) | 1.38 | 29500 | – | inactive | 39 | 21400 | – | – |
| C/C(=C\CO)CO[Si](C)(C)C(C)(C)C | – | – | – | – | – | – | inactive | – |
| C/C(=C\COP(=O)(N[C@@H](C)C(=O)OC(C)C)Oc1ccccc1)CO[Si](C)(C)C(C)(C)C (some centres not stated) | 10.6 | 83200 | – | inactive | 31 | 7830 | – | – |
| C/C(=C\COP(=O)(N[C@@H](C)C(=O)OCc1ccccc1)Oc1ccccc1)CO[Si](C)(C)C(C)(C)C (some centres not stated) | 0.45 | 8510 | – | inactive | 50.6 | 12900 | – | 1080 |
| C/C(=C\COP(=O)(O)OP(=O)(O)O)CO | – | > 100000 | – | inactive | – | – | – | – |
